Active and inactive are the calls of the source. The calls are words filed in the database; no cut-off is given here. Bridge positions count the residues as written; N and C are the ends. Square brackets hold non-standard residues; d marks the D form. Side chains are listed from the residue outwards. Peptide text beside a SMILES is read from it. * marks the point of attachment. ξ: configuration not given here. FITC = O=C1OC2(c3ccc(O)cc3Oc3cc(O)ccc32)c2ccc(NC(=S)*)cc21; ξtBuAla = CC(C)(C)CC(N)C(=O)O; ξD = NC(CC(=O)O)C(=O)O; ξDap = NCC(N)C(=O)O; βAla = NCCC(=O)O
How the values were obtained:
[1] = Drug uptake in human MCF7 cells assessed per million cells at 5 uM after 3 hrs by FACS analysis; format: ADME, cell-based; settings: mcf7, 3 h
In short: (§1)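 Adherent cells seeded overnight, then exposed to 5 μM FITC-labelled peptide or DMSO in FBS-free medium, 3 h, 37 °C. After PBS washes (three), about 10000 cells per sample analysed by flow cytometry; mean cellular fluorescence intensity calculated. More than two independent experiments, SEM.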

[2] = Drug uptake in human U2OS cells assessed per million cells at 5 uM after 3 hrs by FACS analysis; format: ADME, cell-based; in short: as §1
[3] = target: T1, Estrogen receptor (Homo sapiens) (UniProt P03372); assay: Binding affinity to recombinant human GFP-fused ERalpha LBD (301 to 553 residues) expressed in Escherichia coli BL21(DE3) after 40 mins in presence of 17beta-estradiol by fluorescence polarization assay; settings: in the assay text read “ERalpha LBD” for “GFP-fused ERalpha LBD”
T1 sequence (whole entry): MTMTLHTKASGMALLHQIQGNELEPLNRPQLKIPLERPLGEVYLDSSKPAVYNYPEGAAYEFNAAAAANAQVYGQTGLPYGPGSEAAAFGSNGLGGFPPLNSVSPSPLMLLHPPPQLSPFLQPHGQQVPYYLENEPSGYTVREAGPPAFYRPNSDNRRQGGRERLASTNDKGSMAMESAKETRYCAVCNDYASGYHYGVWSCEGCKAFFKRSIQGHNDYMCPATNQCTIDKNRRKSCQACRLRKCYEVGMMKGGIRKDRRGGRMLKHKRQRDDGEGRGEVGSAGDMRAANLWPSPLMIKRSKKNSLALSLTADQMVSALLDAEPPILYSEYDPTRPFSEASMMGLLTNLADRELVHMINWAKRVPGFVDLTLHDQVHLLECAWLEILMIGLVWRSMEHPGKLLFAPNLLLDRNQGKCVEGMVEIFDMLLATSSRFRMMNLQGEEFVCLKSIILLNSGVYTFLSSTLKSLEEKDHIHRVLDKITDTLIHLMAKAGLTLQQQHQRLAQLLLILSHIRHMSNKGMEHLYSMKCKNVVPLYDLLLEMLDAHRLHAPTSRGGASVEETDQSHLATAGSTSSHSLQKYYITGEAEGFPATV

[4] = test system: MCF7; assay: Cytotoxicity against human MCF7 cells assessed as cell viability at 20 uM after 24 hrs by MTT assay; format: functional; settings: MCF7, 24 h, read-out: Activity
[5] = target: T1, Estrogen receptor (Homo sapiens); assay: Binding affinity to recombinant human GFP-fused ERalpha LBD (301 to 553 residues) expressed in Escherichia coli BL21(DE3) in presence of ERalpha inhibitor 4-hydroxytamoxifen by ITC
In short: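 ITC at 25 °C. 50 μM peptide injected in 2 μL steps into 5 μM ERα LBD in 50 mM Tris pH 8.0, 150 mM NaCl, 1 mM TCEP containing 0.1 mM 4-hydroxytamoxifen instead of estradiol. Isotherm fitted.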

[6] = target: T1, Estrogen receptor (Homo sapiens); assay: Binding affinity to recombinant human GFP-fused ERalpha LBD (301 to 553 residues) expressed in Escherichia coli BL21(DE3) in presence of 17beta-estradiol by ITC
In short: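 ITC at 25 °C. 2 μL injections of 50 μM peptide into 5 μM ERα LBD in 50 mM Tris pH 8.0, 150 mM NaCl, 1 mM TCEP, 0.1 mM 17β-estradiol. Binding isotherm fitted for affinity.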

[7] = target: T1, Estrogen receptor (Homo sapiens); assay: Inhibition of recombinant human GFP-fused ERalpha LBD (301 to 553 residues) expressed in human […] cells assessed as downregulation of 17beta-estradiol-induced transcription at 5 uM preincubated for 4 hrs followed by E2 addition measured after 20 hrs by dual luciferase reporter gene assay; format: cell-based
In short: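 U2OS cells in phenol red-free DMEM with 10% charcoal-stripped FBS, transfected 4 h with pEGFP-C1-ERα, 3XERE firefly luciferase reporter and pRL-TK Renilla plasmids. Peptides for 4 h, then 10 nM E2 or DMSO for 20 h. Lysates read by dual-luciferase; firefly normalized to Renilla, then to DMSO-treated control. SEM from more than two independent experiments.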

[8] = target: T1, Estrogen receptor (Homo sapiens); assay: Inhibition of ERalpha in human MCF7 cells assessed as downregulation of 17beta-estradiol-mediated pS2 mRNA expression at 5 uM preincubated for 4 hrs followed by 17beta-estradiol addition measured after 16 hrs by quantitative RT-PCR analysis; format: cell-based
In short: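 MCF-7 cells hormone-depleted 72 h in phenol red-free DMEM with 5% charcoal-treated serum, given peptides or DMSO for 4 h, then 100 nM 17β-estradiol or DMSO for 16 h. pS2 mRNA measured by quantitative RT-PCR, normalized to β-actin. Three independent experiments, mean ± SEM.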

Row | Compound | Activity [3] | viability at 20 µM [4] [%] | also measured
1 | CC[C@H](C)[C@@H]1NC(=O)C(NC(=O)[C@H](CCCNC(=N)N)NC(=O)CCNC(=S)Nc2ccc3c(c2)C(=O)OC32c3ccc(O)cc3Oc3cc(O)ccc32)CNC(=O)C(CC(=O)N[C@@H](CCC(N)=O)C(=O)NC(CC(C)(C)C)C(=O)N[C@@H](CCCNC(=N)N)C(=O)NC(CC(C)(C)C)C(N)=O)NC(=O)C(CC(C)(C)C)NC1=O (stereo partly drawn) ({FITC-βAla}-R[ξDap]I[ξtBuAla][ξD]([Gln-ξtBuAla-Arg-ξtBuAla-NH2]); lactam 2-C) | inactive | – | Drug uptake [1]: Active; Drug uptake [2]: Active
2 | CC[C@H](C)[C@@H]1NC(=O)C[C@H](NC(=O)[C@H](CCCNC(=N)N)NC(=O)CCNC(=O)[C@H](Cc2c[nH]c3ccccc23)NC(C)=O)C(=O)NCC(C(=O)N[C@@H](CCCNC(=N)N)C(=O)N[C@@H](CC(C)C)C(=O)NC(CC(C)(C)C)C(=O)N[C@@H](CCC(N)=O)C(N)=O)NC(=O)[C@H](CC(C)C)NC1=O (some centres not stated) | – | 43.1 | –
3 | CC[C@H](C)[C@@H]1NC(=O)C[C@H](NC(=O)[C@H](CCCNC(=N)N)NC(=O)CCNC(=O)[C@H](Cc2c[nH]c3ccccc23)NC(C)=O)C(=O)NCC(C(=O)N[C@@H](CCCNC(=N)N)C(=O)N[C@@H](CC(C)C)C(=O)N[C@@H](CC(C)C)C(=O)N[C@@H](CCC(N)=O)C(N)=O)NC(=O)C(CC(C)(C)C)NC1=O (some centres not stated) | – | 53.9 | –
4 | CC[C@H](C)[C@@H]1NC(=O)C[C@H](NC(=O)[C@H](CCCNC(=N)N)NC(=O)CCNC(=O)[C@H](Cc2c[nH]c3ccccc23)NC(C)=O)C(=O)NCC(C(=O)N[C@@H](CCCNC(=N)N)C(=O)N[C@@H](CC(C)C)C(=O)N[C@@H](CC(C)C)C(=O)N[C@@H](CCC(N)=O)C(N)=O)NC(=O)[C@H](CC(C)C)NC1=O (some centres not stated) | – | 64.5 | –
5 | CC[C@H](C)[C@@H]1NC(=O)C(NC(=O)[C@H](CCCNC(=N)N)NC(=O)CCNC(=O)[C@H](Cc2c[nH]c3ccccc23)NC(C)=O)CNC(=O)C(CC(=O)N[C@@H](CCC(N)=O)C(=O)NC(CC(C)(C)C)C(=O)N[C@@H](CCCNC(=N)N)C(=O)NC(CC(C)(C)C)C(N)=O)NC(=O)C(CC(C)(C)C)NC1=O (stereo partly drawn) (Ac-W[βAla]R[ξDap]I[ξtBuAla][ξD]([Gln-ξtBuAla-Arg-ξtBuAla-NH2]); lactam 4-C) | – | 79.2 | inhibition [7]: inactive; inhibition [8]: inactive
6 | CC[C@H](C)[C@@H]1NC(=O)C[C@H](NC(=O)[C@H](CCCNC(=N)N)NC(=O)CCNC(=O)[C@H](Cc2c[nH]c3ccccc23)NC(C)=O)C(=O)NCC(C(=O)N[C@@H](CCCNC(=N)N)C(=O)NC(CC(C)(C)C)C(=O)N[C@@H](CC(C)C)C(=O)N[C@@H](CCC(N)=O)C(N)=O)NC(=O)[C@H](CC(C)C)NC1=O (some centres not stated) | – | 53.9 | –

More lines, main results first:

Row | Activity [3] | Compound | viability at 20 µM [4] [%] | also measured
7 | Active | CC[C@H](C)[C@@H]1NC(=O)C[C@H](NC(=O)[C@H](CCCNC(=N)N)NC(=O)CCNC(=S)Nc2ccc3c(c2)C(=O)OC32c3ccc(O)cc3Oc3cc(O)ccc32)C(=O)NCC(C(=O)N[C@@H](CCCNC(=N)N)C(=O)NC(CC(C)(C)C)C(=O)N[C@@H](CC(C)C)C(=O)N[C@@H](CCC(N)=O)C(N)=O)NC(=O)[C@H](CC(C)C)NC1=O (some centres not stated) | – | Drug uptake [1]: Active; Activity [5]: inactive; Drug uptake [2]: Active; Activity [6]: Active
8 | Active | CC[C@H](C)[C@@H]1NC(=O)C[C@H](NC(=O)[C@H](CCCNC(=N)N)NC(=O)CCNC(=S)Nc2ccc3c(c2)C(=O)OC32c3ccc(O)cc3Oc3cc(O)ccc32)C(=O)NCC(C(=O)N[C@@H](CCCNC(=N)N)C(=O)N[C@@H](CC(C)C)C(=O)NC(CC(C)(C)C)C(=O)N[C@@H](CCC(N)=O)C(N)=O)NC(=O)[C@H](CC(C)C)NC1=O (some centres not stated) | – | –
9 | Active | CC[C@H](C)[C@@H]1NC(=O)C[C@H](NC(=O)[C@H](CCCNC(=N)N)NC(=O)CCNC(=S)Nc2ccc3c(c2)C(=O)OC32c3ccc(O)cc3Oc3cc(O)ccc32)C(=O)NCC(C(=O)N[C@@H](CCCNC(=N)N)C(=O)N[C@@H](CC(C)C)C(=O)N[C@@H](CC(C)C)C(=O)N[C@@H](CCC(N)=O)C(N)=O)NC(=O)C(CC(C)(C)C)NC1=O (some centres not stated) | – | –
